{
  "source": "ChEMBL document CHEMBL5724801",
  "about": "“EUbOPEN Chemogenomics Library - Multiplex” (2024)",
  "test_system": "HEK-293T",
  "assay": "Multiplex assay against HEK293T",
  "assay_type": "toxicity, cell-based",
  "conditions": "human",
  "how_it_was_run": "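Compound was added to live cells that had been stained at seeding with Hoechst33342, BioTracker Green Microtubule Cytoskeleton Dye, MitoTracker Red and Annexin V Alexa Fluor 680, and imaging followed on a CQ1 microscope at 37°C and 5% CO2. CellPathfinder machine-learning gating divided cells into Hoechst high-intensity objects or normal cells, normal cells into healthy, pyknosed or fragmented nuclei, and pyknosed cells into mitotic or apoptotic. Tubulin, mitochondrial-mass and membrane-permeability phenotypes are per cents of healthy-nucleus cells.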",
  "key": {"[1]": {"conditions": "12 h, 1 µM, compound concentration 1 uM"}, "[2]": {"conditions": "12 h, 10 µM, compound concentration 10 uM"}, "[3]": {"conditions": "24 h, 1 µM, compound concentration 1 uM"}, "[4]": {"conditions": "24 h, 10 µM, compound concentration 10 uM"}, "[5]": {"conditions": "48 h, 1 µM, compound concentration 1 uM"}, "[6]": {"conditions": "48 h, 10 µM, compound concentration 10 uM"}},
  "note": "Several values for one entry are separate records, joined by “and”; a condition that tells them apart may be missing. Equal values may be shown once.",
  "data": [
    {"molecule": "COCCNc1nc2ccc(C#CC3(O)CCCCC3)cc2n1-c1ccnc(N)n1", "values": [
      {"measurement": "Population Apoptotic (%)", "setting": "[1]", "value": "9.87% and 12.26%"},
      {"measurement": "Population Fragmented Nuclei (%)", "setting": "[1]", "value": "1.33% and 5.34%"},
      {"measurement": "Population Hoechst High Intensity Objects (%)", "setting": "[1]", "value": 0, "unit": "%"},
      {"measurement": "Population Membrane Permeable-Phenotype (%)", "setting": "[1]", "value": "1.82% and 0%"},
      {"measurement": "Population Mitotic Cells (%)", "setting": "[1]", "value": "90.13% and 87.74%"},
      {"measurement": "Population Normal (%)", "setting": "[1]", "value": 100, "unit": "%"},
      {"measurement": "Population Pyknosed Nuclei (%)", "setting": "[1]", "value": "40.32% and 80.92%"},
      {"measurement": "Total Cell Count", "setting": "[1]", "value": "377 and 131"},
      {"measurement": "Population Apoptotic (%)", "setting": "[2]", "value": "17.15% and 7.53%"},
      {"measurement": "Population Fragmented Nuclei (%)", "setting": "[2]", "value": "0.29% and 2.41%"},
      {"measurement": "Population Hoechst High Intensity Objects (%)", "setting": "[2]", "value": 0, "unit": "%"},
      {"measurement": "Population Membrane Permeable-Phenotype (%)", "setting": "[2]", "value": 0, "unit": "%"},
      {"measurement": "Population Mitotic Cells (%)", "setting": "[2]", "value": "82.85% and 92.47%"},
      {"measurement": "Population Normal (%)", "setting": "[2]", "value": 100, "unit": "%"},
      {"measurement": "Population Pyknosed Nuclei (%)", "setting": "[2]", "value": "68.29% and 87.95%"},
      {"measurement": "Population Tubulin-Different-Phenotype (%)", "setting": "[2]", "value": "29.09% and 56.25%"},
      {"measurement": "Total Cell Count", "setting": "[2]", "value": "350 and 166"},
      {"measurement": "Population Apoptotic (%)", "setting": "[3]", "value": "11.24% and 8.33%"},
      {"measurement": "Population Fragmented Nuclei (%)", "setting": "[3]", "value": "1.68% and 2.99%"},
      {"measurement": "Population Healthy Nuclei (%)", "setting": "[3]", "value": "69.92% and 32.34%"},
      {"measurement": "Population Hoechst High Intensity Objects (%)", "setting": "[3]", "value": "0% and 0.6%"},
      {"measurement": "Population Membrane Permeable-Phenotype (%)", "setting": "[3]", "value": "2.88% and 1.85%"},
      {"measurement": "Population Mitochondria Different-Phenotype (%)", "setting": "[3]", "value": "12.5% and 16.67%"},
      {"measurement": "Population Mitotic Cells (%)", "setting": "[3]", "value": "88.76% and 91.67%"},
      {"measurement": "Population Normal (%)", "setting": "[3]", "value": "100% and 99.4%"},
      {"measurement": "Population Pyknosed Nuclei (%)", "setting": "[3]", "value": "28.4% and 64.67%"},
      {"measurement": "Population Tubulin-Different-Phenotype (%)", "setting": "[3]", "value": "6.49% and 5.56%"},
      {"measurement": "Population Apoptotic (%)", "setting": "[4]", "value": "30% and 31.16%"},
      {"measurement": "Population Fragmented Nuclei (%)", "setting": "[4]", "value": "0.22% and 1.23%"},
      {"measurement": "Population Hoechst High Intensity Objects (%)", "setting": "[4]", "value": "0.22% and 0%"},
      {"measurement": "Population Membrane Permeable-Phenotype (%)", "setting": "[4]", "value": "1% and 0%"},
      {"measurement": "Population Mitochondria Different-Phenotype (%)", "setting": "[4]", "value": "22.89% and 17.39%"},
      {"measurement": "Population Mitotic Cells (%)", "setting": "[4]", "value": "70% and 68.84%"},
      {"measurement": "Population Normal (%)", "setting": "[4]", "value": "99.78% and 100%"},
      {"measurement": "Population Pyknosed Nuclei (%)", "setting": "[4]", "value": "55.31% and 84.66%"},
      {"measurement": "Population Tubulin-Different-Phenotype (%)", "setting": "[4]", "value": "37.81% and 21.74%"},
      {"measurement": "Total Cell Count", "setting": "[4]", "value": "453 and 163"},
      {"measurement": "Population Apoptotic (%)", "setting": "[5]", "value": "6.04% and 14.1%"},
      {"measurement": "Population Fragmented Nuclei (%)", "setting": "[5]", "value": "1.77% and 1.97%"},
      {"measurement": "Population Healthy Nuclei (%)", "setting": "[5]", "value": "86.69% and 67.32%"},
      {"measurement": "Population Hoechst High Intensity Objects (%)", "setting": "[5]", "value": "0.06% and 0%"},
      {"measurement": "Population Membrane Permeable-Phenotype (%)", "setting": "[5]", "value": "6.87% and 2.34%"},
      {"measurement": "Population Mitochondria Different-Phenotype (%)", "setting": "[5]", "value": "9.94% and 24.56%"},
      {"measurement": "Population Mitotic Cells (%)", "setting": "[5]", "value": "93.96% and 85.9%"},
      {"measurement": "Population Normal (%)", "setting": "[5]", "value": "99.94% and 100%"},
      {"measurement": "Population Pyknosed Nuclei (%)", "setting": "[5]", "value": "11.53% and 30.71%"},
      {"measurement": "Population Apoptotic (%)", "setting": "[6]", "value": "18.78% and 26.09%"},
      {"measurement": "Population Fragmented Nuclei (%)", "setting": "[6]", "value": "0.76% and 2.91%"},
      {"measurement": "Population Healthy Nuclei (%)", "setting": "[6]", "value": "68.15% and 30.1%"},
      {"measurement": "Population Hoechst High Intensity Objects (%)", "setting": "[6]", "value": "0.25% and 0%"},
      {"measurement": "Population Membrane Permeable-Phenotype (%)", "setting": "[6]", "value": "2.79% and 1.61%"},
      {"measurement": "Population Mitochondria Different-Phenotype (%)", "setting": "[6]", "value": "59.96% and 58.06%"},
      {"measurement": "Population Mitotic Cells (%)", "setting": "[6]", "value": "81.22% and 73.91%"},
      {"measurement": "Population Normal (%)", "setting": "[6]", "value": "99.75% and 100%"},
      {"measurement": "Population Pyknosed Nuclei (%)", "setting": "[6]", "value": "31.09% and 66.99%"}
    ]}
  ]
}
